Results from ChEMBL document CHEMBL5058577, “EUbOPEN Chemogenomics Library 2 (Multiplex)” (2022).

Test system: Fibroblast
Test: Multiplex assay against human fibroblast
Type: toxicity, cell-based
In short: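 Cells stained live at seeding with Hoechst33342, BioTracker Green Microtubule Cytoskeleton Dye, MitoTracker Red and Annexin V Alexa Fluor 680 were imaged on a CQ1 microscope at 37°C and 5% CO2 after compound addition. Their classification by CellPathfinder machine-learning gating ran from Hoechst high-intensity objects versus normal cells, to healthy, pyknosed or fragmented nuclei among normal cells, to mitotic or apoptotic among pyknosed cells. Tubulin, mitochondrial-mass and membrane-permeability phenotypes are per cents of healthy-nucleus cells.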

[1] = 12 h, 1 µM, compound concentration 1 uM, replicate 1
[2] = 12 h, 1 µM, compound concentration 1 uM, replicate 2
[3] = 12 h, 10 µM, compound concentration 10 uM, replicate 1
[4] = 12 h, 10 µM, compound concentration 10 uM, replicate 2
[5] = 24 h, 1 µM, compound concentration 1 uM, replicate 1
[6] = 24 h, 1 µM, compound concentration 1 uM, replicate 2
[7] = 24 h, 10 µM, compound concentration 10 uM, replicate 1
[8] = 24 h, 10 µM, compound concentration 10 uM, replicate 2
[9] = 48 h, 1 µM, compound concentration 1 uM, replicate 1
[10] = 48 h, 1 µM, compound concentration 1 uM, replicate 2
[11] = 48 h, 10 µM, compound concentration 10 uM, replicate 1
[12] = 48 h, 10 µM, compound concentration 10 uM, replicate 2

CCCCCCNC(=O)Nc1ccc(S(=O)(=O)Nc2ccc(CCNC[C@H](O)COc3ccc(O)cc3)cc2)cc1 [L-755507]
Population Apoptotic (%) [1]: 40% | Population Fragmented Nuclei (%) [1]: 27% | Population Healthy Nuclei (%) [1]: 59% | Population Hoechst High Intensity Objects (%) [1]: 1% | Population Membrane Permeable-Phenotype (%) [1]: 3% | Population Mitochondria Different-Phenotype (%) [1]: 6% | Population Mitotic Cells (%) [1]: 60% | Population Normal (%) [1]: 98% | Population Pyknosed Nuclei (%) [1]: 12% | Population Tubulin-Different-Phenotype (%) [1]: 34% | Total Cell Count [1]: 198 | Population Apoptotic (%) [2]: 46% | Population Fragmented Nuclei (%) [2]: 21% | Population Hoechst High Intensity Objects (%) [2]: 3% | Population Mitochondria Different-Phenotype (%) [2]: 3% | Population Mitotic Cells (%) [2]: 53% | Population Normal (%) [2]: 96% | Population Pyknosed Nuclei (%) [2]: 19% | Population Tubulin-Different-Phenotype (%) [2]: 36% | Total Cell Count [2]: 160 | Population Apoptotic (%) [3]: 45% | Population Fragmented Nuclei (%) [3]: 17% | Population Healthy Nuclei (%) [3]: 72% | Population Hoechst High Intensity Objects (%) [3]: 5% | Population Membrane Permeable-Phenotype (%) [3]: 0% | Population Mitochondria Different-Phenotype (%) [3]: 10% | Population Mitotic Cells (%) [3]: 54% | Population Normal (%) [3]: 94% | Population Pyknosed Nuclei (%) [3]: 10% | Population Tubulin-Different-Phenotype (%) [3]: 47% | Total Cell Count [3]: 218 | Population Apoptotic (%) [4]: 42% | Population Fragmented Nuclei (%) [4]: 34% | Population Healthy Nuclei (%) [4]: 48% | Population Membrane Permeable-Phenotype (%) [4]: 1% | Population Mitochondria Different-Phenotype (%) [4]: 19% | Population Mitotic Cells (%) [4]: 57% | Population Pyknosed Nuclei (%) [4]: 17% | Population Tubulin-Different-Phenotype (%) [4]: 64% | Total Cell Count [4]: 172 | Population Apoptotic (%) [5]: 31% | Population Fragmented Nuclei (%) [5]: 26% | Population Healthy Nuclei (%) [5]: 63% | Population Hoechst High Intensity Objects (%) [5]: 1% | Population Membrane Permeable-Phenotype (%) [5]: 0% | Population Mitochondria Different-Phenotype (%) [5]: 3% | Population Mitotic Cells (%) [5]: 68% | Population Normal (%) [5]: 98% | Population Pyknosed Nuclei (%) [5]: 9% | Population Tubulin-Different-Phenotype (%) [5]: 27% | Total Cell Count [5]: 196 | Population Apoptotic (%) [6]: 39% | Population Healthy Nuclei (%) [6]: 59% | Population Hoechst High Intensity Objects (%) [6]: 2% | Population Membrane Permeable-Phenotype (%) [6]: 3% | Population Mitochondria Different-Phenotype (%) [6]: 12% | Population Mitotic Cells (%) [6]: 60% | Population Normal (%) [6]: 97% | Population Pyknosed Nuclei (%) [6]: 13% | Population Tubulin-Different-Phenotype (%) [6]: 44% | Total Cell Count [6]: 176 | Population Apoptotic (%) [7]: 72% | Population Fragmented Nuclei (%) [7]: 21% | Population Healthy Nuclei (%) [7]: 70% | Population Hoechst High Intensity Objects (%) [7]: 8% | Population Membrane Permeable-Phenotype (%) [7]: 0% | Population Mitochondria Different-Phenotype (%) [7]: 8% | Population Mitotic Cells (%) [7]: 27% | Population Normal (%) [7]: 91% | Population Pyknosed Nuclei (%) [7]: 8% | Population Tubulin-Different-Phenotype (%) [7]: 38% | Total Cell Count [7]: 232 | Population Apoptotic (%) [8]: 50% | Population Fragmented Nuclei (%) [8]: 38% | Population Healthy Nuclei (%) [8]: 51% | Population Hoechst High Intensity Objects (%) [8]: 4% | Population Membrane Permeable-Phenotype (%) [8]: 3% | Population Mitochondria Different-Phenotype (%) [8]: 19% | Population Mitotic Cells (%) [8]: 50% | Population Normal (%) [8]: 95% | Population Pyknosed Nuclei (%) [8]: 9% | Population Tubulin-Different-Phenotype (%) [8]: 65% | Total Cell Count [8]: 168 | Population Apoptotic (%) [9]: 62% | Population Fragmented Nuclei (%) [9]: 28% | Population Healthy Nuclei (%) [9]: 63% | Population Hoechst High Intensity Objects (%) [9]: 3% | Population Membrane Permeable-Phenotype (%) [9]: 0% | Population Mitochondria Different-Phenotype (%) [9]: 4% | Population Mitotic Cells (%) [9]: 37% | Population Normal (%) [9]: 96% | Population Pyknosed Nuclei (%) [9]: 8% | Population Tubulin-Different-Phenotype (%) [9]: 31% | Total Cell Count [9]: 201 | Population Apoptotic (%) [10]: 53% | Population Fragmented Nuclei (%) [10]: 33% | Population Healthy Nuclei (%) [10]: 58% | Population Hoechst High Intensity Objects (%) [10]: 4% | Population Membrane Permeable-Phenotype (%) [10]: 1% | Population Mitochondria Different-Phenotype (%) [10]: 6% | Population Mitotic Cells (%) [10]: 46% | Population Normal (%) [10]: 95% | Population Tubulin-Different-Phenotype (%) [10]: 33% | Total Cell Count [10]: 170 | Population Apoptotic (%) [11]: 79% | Population Fragmented Nuclei (%) [11]: 19% | Population Healthy Nuclei (%) [11]: 69% | Population Hoechst High Intensity Objects (%) [11]: 6% | Population Membrane Permeable-Phenotype (%) [11]: 1% | Population Mitochondria Different-Phenotype (%) [11]: 8% | Population Mitotic Cells (%) [11]: 20% | Population Normal (%) [11]: 93% | Population Pyknosed Nuclei (%) [11]: 10% | Population Tubulin-Different-Phenotype (%) [11]: 49% | Total Cell Count [11]: 240 | Population Apoptotic (%) [12]: 71% | Population Fragmented Nuclei (%) [12]: 42% | Population Healthy Nuclei (%) [12]: 53% | Population Hoechst High Intensity Objects (%) [12]: 3% | Population Membrane Permeable-Phenotype (%) [12]: 5% | Population Mitochondria Different-Phenotype (%) [12]: 11% | Population Mitotic Cells (%) [12]: 28% | Population Normal (%) [12]: 96% | Population Pyknosed Nuclei (%) [12]: 3% | Population Tubulin-Different-Phenotype (%) [12]: 55% | Total Cell Count [12]: 184

O=C(NCCNCC(O)COc1ccc(O)cc1)N1CCOCC1.O=C(NCCNCC(O)COc1ccc(O)cc1)N1CCOCC1.O=C(O)/C=C/C(=O)O (stereo not given) [XAMOTEROL FUMARATE]
Population Apoptotic (%) [1]: 63% | Population Fragmented Nuclei (%) [1]: 15% | Population Healthy Nuclei (%) [1]: 67% | Population Hoechst High Intensity Objects (%) [1]: 2% | Population Membrane Permeable-Phenotype (%) [1]: 1% | Population Mitochondria Different-Phenotype (%) [1]: 4% | Population Mitotic Cells (%) [1]: 36% | Population Normal (%) [1]: 97% | Population Pyknosed Nuclei (%) [1]: 17% | Population Tubulin-Different-Phenotype (%) [1]: 24% | Total Cell Count [1]: 114 | Population Apoptotic (%) [2]: 43% | Population Fragmented Nuclei (%) [2]: 23% | Population Healthy Nuclei (%) [2]: 53% | Population Hoechst High Intensity Objects (%) [2]: 4% | Population Membrane Permeable-Phenotype (%) [2]: 16% | Population Mitochondria Different-Phenotype (%) [2]: 7% | Population Mitotic Cells (%) [2]: 56% | Population Normal (%) [2]: 95% | Population Pyknosed Nuclei (%) [2]: 23% | Population Tubulin-Different-Phenotype (%) [2]: 55% | Total Cell Count [2]: 167 | Population Apoptotic (%) [3]: 30% | Population Fragmented Nuclei (%) [3]: 21% | Population Healthy Nuclei (%) [3]: 64% | Population Hoechst High Intensity Objects (%) [3]: 4% | Population Membrane Permeable-Phenotype (%) [3]: 2% | Population Mitochondria Different-Phenotype (%) [3]: 5% | Population Mitotic Cells (%) [3]: 70% | Population Normal (%) [3]: 95% | Population Pyknosed Nuclei (%) [3]: 14% | Population Tubulin-Different-Phenotype (%) [3]: 32% | Total Cell Count [3]: 143 | Population Apoptotic (%) [4]: 17% | Population Fragmented Nuclei (%) [4]: 30% | Population Healthy Nuclei (%) [4]: 49% | Population Hoechst High Intensity Objects (%) [4]: 5% | Population Membrane Permeable-Phenotype (%) [4]: 4% | Population Mitochondria Different-Phenotype (%) [4]: 11% | Population Mitotic Cells (%) [4]: 82% | Population Normal (%) [4]: 94% | Population Pyknosed Nuclei (%) [4]: 20% | Population Tubulin-Different-Phenotype (%) [4]: 43% | Total Cell Count [4]: 154 | Population Apoptotic (%) [5]: 68% | Population Fragmented Nuclei (%) [5]: 20% | Population Healthy Nuclei (%) [5]: 63% | Population Hoechst High Intensity Objects (%) [5]: 1% | Population Membrane Permeable-Phenotype (%) [5]: 2% | Population Mitochondria Different-Phenotype (%) [5]: 2% | Population Mitotic Cells (%) [5]: 31% | Population Normal (%) [5]: 98% | Population Pyknosed Nuclei (%) [5]: 15% | Population Tubulin-Different-Phenotype (%) [5]: 25% | Total Cell Count [5]: 121 | Population Apoptotic (%) [6]: 50% | Population Fragmented Nuclei (%) [6]: 28% | Population Healthy Nuclei (%) [6]: 52% | Population Hoechst High Intensity Objects (%) [6]: 2% | Population Membrane Permeable-Phenotype (%) [6]: 18% | Population Mitochondria Different-Phenotype (%) [6]: 6% | Population Mitotic Cells (%) [6]: 50% | Population Normal (%) [6]: 97% | Population Pyknosed Nuclei (%) [6]: 19% | Population Tubulin-Different-Phenotype (%) [6]: 63% | Total Cell Count [6]: 149 | Population Apoptotic (%) [7]: 62% | Population Fragmented Nuclei (%) [7]: 20% | Population Healthy Nuclei (%) [7]: 67% | Population Hoechst High Intensity Objects (%) [7]: 1% | Population Membrane Permeable-Phenotype (%) [7]: 0% | Population Mitochondria Different-Phenotype (%) [7]: 0% | Population Mitotic Cells (%) [7]: 37% | Population Normal (%) [7]: 98% | Population Pyknosed Nuclei (%) [7]: 12% | Population Tubulin-Different-Phenotype (%) [7]: 31% | Total Cell Count [7]: 135 | Population Apoptotic (%) [8]: 42% | Population Fragmented Nuclei (%) [8]: 34% | Population Healthy Nuclei (%) [8]: 54% | Population Membrane Permeable-Phenotype (%) [8]: 5% | Population Mitochondria Different-Phenotype (%) [8]: 8% | Population Mitotic Cells (%) [8]: 57% | Population Pyknosed Nuclei (%) [8]: 11% | Population Tubulin-Different-Phenotype (%) [8]: 41% | Total Cell Count [8]: 172 | Population Apoptotic (%) [9]: 65% | Population Fragmented Nuclei (%) [9]: 27% | Population Healthy Nuclei (%) [9]: 57% | Population Hoechst High Intensity Objects (%) [9]: 1% | Population Membrane Permeable-Phenotype (%) [9]: 1% | Population Mitochondria Different-Phenotype (%) [9]: 2% | Population Mitotic Cells (%) [9]: 35% | Population Normal (%) [9]: 98% | Population Pyknosed Nuclei (%) [9]: 15% | Population Tubulin-Different-Phenotype (%) [9]: 21% | Total Cell Count [9]: 131 | Population Apoptotic (%) [10]: 40% | Population Fragmented Nuclei (%) [10]: 42% | Population Healthy Nuclei (%) [10]: 46% | Population Hoechst High Intensity Objects (%) [10]: 2% | Population Membrane Permeable-Phenotype (%) [10]: 7% | Population Mitochondria Different-Phenotype (%) [10]: 4% | Population Mitotic Cells (%) [10]: 60% | Population Normal (%) [10]: 97% | Population Pyknosed Nuclei (%) [10]: 10% | Population Tubulin-Different-Phenotype (%) [10]: 65% | Total Cell Count [10]: 140 | Population Apoptotic (%) [11]: 56% | Population Fragmented Nuclei (%) [11]: 25% | Population Healthy Nuclei (%) [11]: 62% | Population Hoechst High Intensity Objects (%) [11]: 4% | Population Membrane Permeable-Phenotype (%) [11]: 1% | Population Mitochondria Different-Phenotype (%) [11]: 3% | Population Mitotic Cells (%) [11]: 43% | Population Normal (%) [11]: 95% | Population Pyknosed Nuclei (%) [11]: 11% | Population Tubulin-Different-Phenotype (%) [11]: 33% | Total Cell Count [11]: 144 | Population Apoptotic (%) [12]: 52% | Population Fragmented Nuclei (%) [12]: 33% | Population Healthy Nuclei (%) [12]: 54% | Population Hoechst High Intensity Objects (%) [12]: 3% | Population Membrane Permeable-Phenotype (%) [12]: 6% | Population Mitochondria Different-Phenotype (%) [12]: 4% | Population Mitotic Cells (%) [12]: 47% | Population Normal (%) [12]: 96% | Population Tubulin-Different-Phenotype (%) [12]: 48% | Total Cell Count [12]: 157
